This is a sample that favours compounds with a hit; in the whole collection about 1.8% have one here.
CHRM4 antagonist = human M4 muscarinic receptor antagonists, primary screen, CHO cells, Fluo-8 calcium fluorescence. inhibition, % at 3 µM. CHO-hM4 cells, ACh EC80. Muscarinic acetylcholine receptor M4 (Homo sapiens), P08173. actives 0.73% (n = 360,000);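 active = inhibition above its plate's cutoff, the mean inhibition of sample wells plus 3 SD, cut at about 27% in these data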;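 note: 0% = acetylcholine EC80 with DMSO and 100% = DMSO without agonist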
CHRM4 PAM = human M4 muscarinic receptor positive allosteric modulators, primary screen, CHO-K1 cells, Fluo-8 calcium fluorescence; Muscarinic acetylcholine receptor M4 (Homo sapiens), P08173; CHO-K1 hM4/Gqi5, ACh EC20; 0% = ACh EC20, 100% = maximal ACh; activation, % at 3 µM; actives 0.4% (n = 360,000); AID 624126, 2012;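 active = activation above its plate's cutoff, the mean activation of sample wells plus 3 SD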
CHRM5 PAM = human M5 muscarinic receptor positive allosteric modulators, primary screen, CHO-K1 cells, Fluo-8 calcium fluorescence. Muscarinic acetylcholine receptor M5 (Homo sapiens), P08912. actives 0.3% (n = 360,000). activation, % at 3 µM. CHO-K1 hM5, ACh EC20 PAM; 0% = ACh EC20, 100% = ACh EC100;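 active = activation above the run cutoff, the mean activation of all test compounds plus 3 SD, cut at about 18% in these data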
Target sequence (P08912 whole entry, looked up): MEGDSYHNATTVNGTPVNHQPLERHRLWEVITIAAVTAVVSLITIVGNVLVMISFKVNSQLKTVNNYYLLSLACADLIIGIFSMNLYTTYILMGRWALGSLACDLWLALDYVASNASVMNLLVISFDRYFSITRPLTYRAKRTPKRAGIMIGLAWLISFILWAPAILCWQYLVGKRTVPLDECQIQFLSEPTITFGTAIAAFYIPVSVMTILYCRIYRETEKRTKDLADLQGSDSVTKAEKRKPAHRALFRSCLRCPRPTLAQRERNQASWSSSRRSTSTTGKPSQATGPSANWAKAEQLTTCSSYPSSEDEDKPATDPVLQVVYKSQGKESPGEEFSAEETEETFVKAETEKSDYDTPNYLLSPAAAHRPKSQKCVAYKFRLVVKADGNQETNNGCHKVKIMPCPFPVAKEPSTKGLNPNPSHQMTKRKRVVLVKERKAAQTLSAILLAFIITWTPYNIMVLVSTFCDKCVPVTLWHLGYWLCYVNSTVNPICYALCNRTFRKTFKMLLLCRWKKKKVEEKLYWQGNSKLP
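Assay system: CHO-K1 hM5 cells / Incubation: Fluo-8 loading 80 min at 37 °C plus 30 min room temperature / Technique: Fluo-8 calcium dye fluorescence, kinetic read / Repeats: single replicate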
M5 ag = human M5 muscarinic receptor agonists, primary screen, CHO-K1 cells, Fluo-8 calcium fluorescence; CHO-K1 hM5 cells; 0% DMSO wells, 100% maximal acetylcholine response; activation, % at 3 µM; actives 0.19% (n = 360,000); AID 624037, 2012; Muscarinic acetylcholine receptor M5 (Homo sapiens), P08912;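 active = activation above the run's mean over test compounds plus 3 SD, cut at about 23% in these data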;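 note: signal is peak over basal fluorescence ratio across the kinetic read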
CHRM4 agonist = human M4 muscarinic receptor agonists, primary screen, CHO-K1 cells, Fluo-8 calcium fluorescence; CHO-K1 hM4/Gqi5; vehicle 0%, full acetylcholine response 100%; activation, % at 3 µM; actives 0.14% (n = 360,000);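 active = activation above the run mean over all test wells plus 3 SD, cut at about 32% in these data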;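 note: peak over basal fluorescence ratio per well then scaled between controls; 0% = DMSO wells and 100% = acetylcholine at EC100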
M5 antag = human M5 muscarinic receptor antagonists, primary screen, CHO cells, Fluo-8 calcium fluorescence | Muscarinic acetylcholine receptor M5 (Homo sapiens), P08912 | CHO-hM5 cells, ACh EC80 | inhibition, % at 3 µM | actives 0.59% (n = 360,000) | AID 624040, 2012;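 active = inhibition above a per-plate cutoff, the mean of that plate's test compounds plus 3 SD, cut at about 27% in these data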;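 note: 0% = acetylcholine EC80 with DMSO and 100% = DMSO without agonist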
* hit, by the source's call.

SMILES	CHRM4 antagonist	CHRM4 PAM	CHRM5 PAM	M5 ag	CHRM4 agonist	M5 antag
CCN(CC#CCC1(O)c2ccccc2-c2ccccc21)C(C)C	35*	-14	-50	-14	1	39*
Cc1c(C(=O)c2ccc(Cl)cc2[N+](=O)[O-])c2ccccn2c1CCC#N	-2	16	19*	3	3	8
Cc1oc2c(CN3CCCC3)c(O)ccc2c(=O)c1-c1ccccc1	14	-19	-4	-1	0	8
CCOC(=O)C1CCCN(CCc2ccccc2)C1 (configuration not stated)	37*	-15	-32	-17	1	20
O=C(Nc1cccc(C(=O)O)c1)/C(=C\c1cccc([N+](=O)[O-])c1)NC(=O)c1ccc(Br)cc1	-15	14	3	0	1	-1
N#Cc1ccc[n+](CC(=O)c2ccc(Cl)cc2)c1	-18	3	23*	5	1	-10
CC(NC(=O)Nc1ccc([N+](=O)[O-])cc1)C(c1ccccc1)N1CCOCC1 (configuration not stated)	-4	0	-8	31*	76*	3
N#C/C(=C/c1ccc(-c2ccc(S(N)(=O)=O)cc2)o1)c1nc2ccccc2s1	26*	-8	-18	32*	19	48*
Cc1ccc(NC(=O)C(NS(=O)(=O)c2cccc3nsnc23)C(C)C)nc1 (configuration not stated)	-16	8	-1	-2	1	-8
CCCCN(C(=O)c1ccc(NC(=O)C(C)C)cc1)c1ccccc1	-4	1	1	-4	1	-5
O=C1CC(c2ccc(F)cc2)Sc2ccccc2N1 (configuration not stated)	11	14	1	-1	-1	-4
CSc1ncnc2c1ncn2CCCN1CCN(Cc2c(C)cc(C)cc2C)CC1	-8	-13	-3	-2	7	-10
C(=Cc1c[nH]c2ccccc12)c1ccc2ccccc2n1	1	-10	-7	19	36*	8
COc1ccc(-n2nnnc2C2(C)CCC(=O)N2Cc2ccccc2)cc1 (configuration not stated)	-4	4	-1	0	2	1
C=CCOc1ccccc1CN1CCCC(CCC(=O)N(C)CCc2ccccn2)C1 (configuration not stated)	12	-15	2	-10	0	-7
O=C1c2cc(O)c(O)cc2S(=O)(=O)C1c1ccccc1 (configuration not stated)	-4	3	8	2	0	11
C=CCSc1nnc(NC(=O)CN2C(=O)NC3(CCCC3)C2=O)s1	-17	18*	1	-6	0	8
O=[N+]([O-])c1cccc(SSc2cccc([N+](=O)[O-])c2)c1	16	0	12	26*	1	13
COCCNc1ncnc2c1cnn2-c1ccc(Cl)cc1	28*	13	-4	2	6	19
O=C(COc1ccc(Br)cc1)N1CCOCC1	-11	4	18*	0	1	-19
CCN(CC)c1ccc(/C=C2/C(=O)c3ccc(C(=O)O)cc3C2=O)cc1	33*	-12	-17	33*	20	18
CCCCNC(=O)C1c2ccccc2OCC(=O)N1Cc1ccc2c(c1)OCO2 (configuration not stated)	-3	1	0	0	1	-1
Cc1[nH]c2c(C)cccc2c1CCNC(=O)c1ccc2c(c1[N+](=O)[O-])C(=O)c1ccccc1C2=O	29*	-10	-1	0	2	4
O=[N+]([O-])c1cccc(COc2ccc(CN3CCCC3)cc2)c1	28*	-13	-13	-4	2	6
O=C1CSC(c2ccccc2F)N1c1ccccc1 (configuration not stated)	-7	6	-7	-6	37*	-3
SMILES	CHRM4 antagonist	CHRM4 PAM	CHRM5 PAM	M5 ag	CHRM4 agonist	M5 antag
COc1ccc(CNC(=O)c2sc(=O)n(Cc3ccc(C)cc3)c2C)cc1OC	3	1	-7	7	7	4
COc1ccc(CCNC(=O)CCc2ccsc2)cc1OC	-13	6	1	-2	2	-2
COc1ccc(Nc2c(CC(C)C)nc3nc(C)cc(C)n23)cc1	-31	17	2	1	-4	-6
O=C1CSC(=S)N1/N=C/c1cc(Br)c(O)c(Br)c1	54*	-30	-20	200*	401*	48*
Cc1cc(-c2ccccc2)nc2cc(C(=O)OC(C)C)nn12	8	-4	3	-4	0	-4
COc1ccc2c(c1)C(CC(C)=O)N(c1ccc(-c3cccnc3)cc1)C(c1ccsc1)=C2 (configuration not stated)	4	-5	-4	-1	0	-2
O=C(CSc1ccc(-c2cccnc2)nn1)Nc1ccccc1C(F)(F)F	2	-2	-1	-2	1	-8
O=C(COC(=O)CSc1ccc(Cl)cc1)NCCc1ccccc1	-14	24*	4	-3	3	-3
O=C1/C(=C/c2ccc(N3CCCC3)cc2)NC(=S)N1C1CC1	36*	-27	-18	69*	46*	54*
CCc1nc2ccc(C(=O)NCc3ccc(OC)cc3)cn2c1N(C)Cc1ccc(OC)cc1	13	-12	-13	-3	6	-1
CN(C)c1ccc(/C=C2\CCCc3c2nc2ccccc2c3C(=O)O)cc1	-4	-2	1	0	2	-1
Cc1nn(Cc2ccc(Cl)c(Cl)c2)c(C)c1NC(=O)c1cn(-c2ccccc2)nc1-c1ccccc1	11	13	25*	-2	2	4
COc1ccc(-c2nc3ccc(N4CCCC4)cc3c(=O)[nH]2)cc1OC	-11	4	19*	-5	2	-7
COc1ccc(CNC(=O)c2cccc3c(-c4cccnc4)coc23)cc1OC	14	-8	-18	9	21	35*
Cn1nc(C(=O)Nc2cccc(C(=O)NC3CC3)c2)c2ccccc2c1=O	-3	-1	8	4	3	-10

Assay outcomes: PubChem, The Scripps Research Institute Molecular Screening Center
